Key:
[1] = system: MKN-1; assay: Growth inhibition of human MKN-1 cells measured after 48 hrs by sulforhodamine B assay; assay type: functional
Summary of the method: (§1)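 Panel of 39 human cancer cell lines tested at the Japanese Foundation for Cancer Research. Five concentrations per compound, spanning 10⁻¹¹–10⁻⁷ M, 10⁻¹⁰–10⁻⁶ M or 10⁻⁸–10⁻⁴ M, were used to build dose-response curves. GI₅₀ is the concentration giving 50% growth inhibition relative to control.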

[2] = system: SNB-78; assay: Growth inhibition of human SNB-78 cells measured after 48 hrs by sulforhodamine B assay; assay type: functional; summary of the method: as §1
[3] = system: U-251; assay: Growth inhibition of human U-251 cells measured after 48 hrs by sulforhodamine B assay; assay type: functional; summary of the method: as §1
[4] = target: T1, Protein deacetylase HDAC6 (Mus musculus, UniProt Q9Z2V5); assay: Inhibition of mouse HDAC6 expressed in 293T cells using Ac-KGLGK(Ac)-MCA as substrate incubated for 30 mins in presence of 0.1 mM DTT by fluorescence plate reader assay; parameters: species or system HEK293T
T1 sequence (Q9Z2V5 whole entry): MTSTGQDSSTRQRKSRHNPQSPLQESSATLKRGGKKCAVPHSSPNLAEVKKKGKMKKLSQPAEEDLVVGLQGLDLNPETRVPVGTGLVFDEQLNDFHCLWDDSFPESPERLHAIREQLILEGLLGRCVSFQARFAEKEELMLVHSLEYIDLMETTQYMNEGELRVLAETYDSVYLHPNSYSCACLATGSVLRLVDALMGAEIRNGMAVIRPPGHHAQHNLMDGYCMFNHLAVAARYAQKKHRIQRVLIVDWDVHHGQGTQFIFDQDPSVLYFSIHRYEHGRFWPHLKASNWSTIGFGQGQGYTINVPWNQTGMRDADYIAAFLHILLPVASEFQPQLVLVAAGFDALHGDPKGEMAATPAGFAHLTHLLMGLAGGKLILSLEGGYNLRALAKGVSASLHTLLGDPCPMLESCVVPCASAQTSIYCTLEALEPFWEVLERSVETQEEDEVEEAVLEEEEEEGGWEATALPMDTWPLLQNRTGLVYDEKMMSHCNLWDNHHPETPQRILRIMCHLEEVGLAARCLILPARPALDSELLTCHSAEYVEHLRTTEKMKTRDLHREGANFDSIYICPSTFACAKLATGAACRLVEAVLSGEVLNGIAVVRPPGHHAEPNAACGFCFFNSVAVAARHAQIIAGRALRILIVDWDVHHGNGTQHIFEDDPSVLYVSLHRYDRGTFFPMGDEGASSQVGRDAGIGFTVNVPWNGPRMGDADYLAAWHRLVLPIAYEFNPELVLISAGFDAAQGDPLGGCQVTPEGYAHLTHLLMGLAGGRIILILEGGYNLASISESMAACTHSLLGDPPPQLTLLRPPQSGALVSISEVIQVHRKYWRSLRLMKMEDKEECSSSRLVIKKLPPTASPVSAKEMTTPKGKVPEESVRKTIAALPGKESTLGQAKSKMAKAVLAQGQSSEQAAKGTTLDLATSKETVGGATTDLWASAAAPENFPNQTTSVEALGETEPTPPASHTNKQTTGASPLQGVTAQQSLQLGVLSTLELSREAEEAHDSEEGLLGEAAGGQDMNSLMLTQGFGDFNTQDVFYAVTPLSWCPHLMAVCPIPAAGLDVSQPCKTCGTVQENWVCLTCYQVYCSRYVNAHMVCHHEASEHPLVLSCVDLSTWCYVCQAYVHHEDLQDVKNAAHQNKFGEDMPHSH
Summary of the method: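 HDAC enzyme assay run in the presence of 0.1 mM dithiothreitol (DTT); IC₅₀ determined.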

[5] = system: DMS-273; assay: Growth inhibition of human DMS-273 cells measured after 48 hrs by sulforhodamine B assay; assay type: functional; summary of the method: as §1
[6] = system: SF-268; assay: Growth inhibition of human SF-268 cells measured after 48 hrs by sulforhodamine B assay; assay type: functional; summary of the method: as §1
[7] = system: ACHN; assay: Growth inhibition of human ACHN cells measured after 48 hrs by sulforhodamine B assay; assay type: functional; summary of the method: as §1
[8] = Growth inhibition of human HBC4 cells measured after 48 hrs by sulforhodamine B assay; assay type: functional; summary of the method: as §1
[9] = system: KM12; assay: Growth inhibition of human KM12 cells measured after 48 hrs by sulforhodamine B assay; assay type: functional; summary of the method: as §1
[10] = system: MKN-45; assay: Growth inhibition of human MKN-45 cells measured after 48 hrs by sulforhodamine B assay; assay type: functional; summary of the method: as §1
[11] = system: DMS-114; assay: Growth inhibition of human DMS-114 cells measured after 48 hrs by sulforhodamine B assay; assay type: functional; summary of the method: as §1
[12] = system: OVCAR-4; assay: Growth inhibition of human OVCAR-4 cells measured after 48 hrs by sulforhodamine B assay; assay type: functional; summary of the method: as §1
[13] = Growth inhibition of human HBC5 cells measured after 48 hrs by sulforhodamine B assay; assay type: functional; summary of the method: as §1
[14] = system: OVCAR-3; assay: Growth inhibition of human OVCAR-3 cells measured after 48 hrs by sulforhodamine B assay; assay type: functional; summary of the method: as §1
[15] = Selectivity index, ratio of IC50 for mouse HDAC6 expressed in 293T cells to IC50 for human HDAC1 expressed in 293T cells using Ac-KGLGK(Ac)-MCA as substrate incubated for 30 mins in presence of 0.1 mM DTT by fluorescence plate reader assay; settings: 0.5 h
Summary of the method: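 Ratio of HDAC6 IC₅₀ to HDAC1 IC₅₀, taken as selectivity for class I HDAC1 over class II HDAC6. Both enzyme assays were run in the presence of 0.1 mM DTT.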

[16] = system: LOX IMVI; assay: Growth inhibition of human LOX IMVI cells measured after 48 hrs by sulforhodamine B assay; assay type: functional; summary of the method: as §1
[17] = system: DU-145; assay: Growth inhibition of human DU-145 cells measured after 48 hrs by sulforhodamine B assay; assay type: functional; summary of the method: as §1
[18] = system: RXF 631; assay: Growth inhibition of human RXF 631 cells measured after 48 hrs by sulforhodamine B assay; assay type: functional; summary of the method: as §1
[19] = Growth inhibition of human BSY1 cells measured after 48 hrs by sulforhodamine B assay; assay type: functional; settings: BSY-1; summary of the method: as §1
[20] = system: OVCAR-8; assay: Growth inhibition of human OVCAR-8 cells measured after 48 hrs by sulforhodamine B assay; assay type: functional; summary of the method: as §1
[21] = system: MCF7; assay: Growth inhibition of human MCF7 cells measured after 48 hrs by sulforhodamine B assay; assay type: functional; summary of the method: as §1
[22] = system: HCC 2998; assay: Growth inhibition of human HCC 2998 cells measured after 48 hrs by sulforhodamine B assay; assay type: functional; summary of the method: as §1
[23] = system: MKN-28; assay: Growth inhibition of human MKN-28 cells measured after 48 hrs by sulforhodamine B assay; assay type: functional; summary of the method: as §1
[24] = system: SNB-75; assay: Growth inhibition of human SNB-75 cells measured after 48 hrs by sulforhodamine B assay; assay type: functional; summary of the method: as §1
[25] = system: SK-OV-3; assay: Growth inhibition of human SK-OV-3 cells measured after 48 hrs by sulforhodamine B assay; assay type: functional; summary of the method: as §1
[26] = system: NCI-H23; assay: Growth inhibition of human NCI-H23 cells measured after 48 hrs by sulforhodamine B assay; assay type: functional; summary of the method: as §1
[27] = system: HCT-116; assay: Growth inhibition of human HCT-116 cells measured after 48 hrs by sulforhodamine B assay; assay type: functional; summary of the method: as §1
[28] = system: SF-539; assay: Growth inhibition of human SF-539 cells measured after 48 hrs by sulforhodamine B assay; assay type: functional; summary of the method: as §1
[29] = system: MDA-MB-231; assay: Growth inhibition of human MDA-MB-231 cells measured after 48 hrs by sulforhodamine B assay; assay type: functional; summary of the method: as §1
[30] = target: Histone deacetylase 1 (Homo sapiens, UniProt Q13547); assay: Inhibition of human HDAC1 expressed in 293T cells using Ac-KGLGK(Ac)-MCA as substrate incubated for 30 mins in presence of 0.1 mM DTT by fluorescence plate reader assay; parameters: species or system HEK293T
Chain of Histone deacetylase 1 (Q13547 whole entry): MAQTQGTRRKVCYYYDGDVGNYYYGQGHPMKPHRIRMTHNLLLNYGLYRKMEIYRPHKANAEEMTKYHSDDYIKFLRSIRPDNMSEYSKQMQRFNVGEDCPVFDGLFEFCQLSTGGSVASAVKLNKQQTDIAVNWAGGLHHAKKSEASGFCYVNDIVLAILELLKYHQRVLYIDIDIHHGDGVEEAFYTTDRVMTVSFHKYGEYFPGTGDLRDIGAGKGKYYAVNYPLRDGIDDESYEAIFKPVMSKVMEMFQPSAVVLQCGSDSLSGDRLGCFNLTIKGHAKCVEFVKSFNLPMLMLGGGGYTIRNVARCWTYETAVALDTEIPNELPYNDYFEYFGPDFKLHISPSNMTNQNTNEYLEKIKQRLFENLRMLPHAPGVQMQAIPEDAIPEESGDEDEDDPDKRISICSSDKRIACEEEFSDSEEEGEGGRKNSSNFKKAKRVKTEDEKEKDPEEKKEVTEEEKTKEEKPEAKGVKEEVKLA

[31] = system: MKN-74; assay: Growth inhibition of human MKN-74 cells measured after 48 hrs by sulforhodamine B assay; assay type: functional; summary of the method: as §1
[32] = system: NCI-H522; assay: Growth inhibition of human NCI-H522 cells measured after 48 hrs by sulforhodamine B assay; assay type: functional; summary of the method: as §1
[33] = system: HCT-15; assay: Growth inhibition of human HCT-15 cells measured after 48 hrs by sulforhodamine B assay; assay type: functional; summary of the method: as §1
[34] = system: NCI-H226; assay: Growth inhibition of human NCI-H226 cells measured after 48 hrs by sulforhodamine B assay; assay type: functional; summary of the method: as §1
[35] = system: NCI-H460; assay: Growth inhibition of human NCI-H460 cells measured after 48 hrs by sulforhodamine B assay; assay type: functional; summary of the method: as §1
[36] = system: HT-29; assay: Growth inhibition of human HT-29 cells measured after 48 hrs by sulforhodamine B assay; assay type: functional; summary of the method: as §1
[37] = system: PC-3; assay: Growth inhibition of human PC-3 cells measured after 48 hrs by sulforhodamine B assay; assay type: functional; summary of the method: as §1
[38] = system: SF-295; assay: Growth inhibition of human SF-295 cells measured after 48 hrs by sulforhodamine B assay; assay type: functional; summary of the method: as §1
[39] = system: St-4; assay: Growth inhibition of human St-4 cells measured after 48 hrs by sulforhodamine B assay; assay type: functional; summary of the method: as §1
[40] = system: MKN-7; assay: Growth inhibition of human MKN-7 cells measured after 48 hrs by sulforhodamine B assay; assay type: functional; summary of the method: as §1
[41] = system: A549; assay: Growth inhibition of human A549 cells measured after 48 hrs by sulforhodamine B assay; assay type: functional; summary of the method: as §1
[42] = system: OVCAR-5; assay: Growth inhibition of human OVCAR-5 cells measured after 48 hrs by sulforhodamine B assay; assay type: functional; summary of the method: as §1

SMILES: CC(C)[C@H]1NC(=O)C[C@H]2/C=C/CCSSC[C@@H](NC1=O)C(=O)N[C@H](C)C(=O)NCC(=O)O2
- GI50 [1]: 36 nM
- GI50 [2]: 10 nM
- GI50 [3]: 19 nM
- IC50 [4]: 1010 nM
- GI50 [5]: 89 nM
- GI50 [6]: 31 nM
- GI50 [7]: 0.27 µM
- GI50 [8]: 30 nM
- GI50 [9]: 20 nM
- GI50 [10]: 500 nM
- GI50 [11]: 17 nM
- GI50 [12]: 100 nM
- GI50 [13]: 160 nM
- GI50 [14]: 22 nM
- Ratio IC50 [15]: 480
- GI50 [16]: 11 nM
- GI50 [17]: 21 nM
- GI50 [18]: 110 nM
- GI50 [19]: 36 nM
- GI50 [20]: 31 nM
- GI50 [21]: 37 nM
- GI50 [22]: 14 nM
- GI50 [23]: 440 nM
- GI50 [24]: 10 nM
- GI50 [25]: 19 nM
- GI50 [26]: 31 nM
- GI50 [27]: 10 nM
- GI50 [28]: 10 nM
- GI50 [29]: 21 nM
- IC50 [30]: 2.1 nM
- GI50 [31]: 35 nM
- GI50 [32]: 10 nM
- GI50 [33]: 6.7 µM
- GI50 [34]: 110 nM
- GI50 [35]: 15 nM
- GI50 [36]: 13 nM
- GI50 [37]: 70 nM
- GI50 [38]: 71 nM
- GI50 [39]: 410 nM
- GI50 [40]: 260 nM
- GI50 [41]: 15 nM
- GI50 [42]: 14 nM

SMILES: CC(C)C[C@@H]1NC(=O)[C@H]2CSSCC/C=C/[C@H](CC(=O)N[C@H](C(C)C)C(=O)N2)OC(=O)CNC1=O
- GI50 [1]: 1100 nM
- GI50 [2]: 1800 nM
- GI50 [3]: 330 nM
- IC50 [4]: 2260 nM
- GI50 [5]: 1400 nM
- GI50 [6]: 820 nM
- GI50 [7]: 9.4 µM
- GI50 [8]: 1400 nM
- GI50 [9]: 1100 nM
- GI50 [10]: 2200 nM
- GI50 [11]: 680 nM
- GI50 [12]: 1600 nM
- GI50 [13]: 1700 nM
- GI50 [14]: 1500 nM
- Ratio IC50 [15]: 198
- GI50 [16]: 180 nM
- GI50 [17]: 830 nM
- GI50 [18]: 3200 nM
- GI50 [19]: 1500 nM
- GI50 [20]: 1500 nM
- GI50 [21]: 1600 nM
- GI50 [22]: 1300 nM
- GI50 [23]: 1800 nM
- GI50 [24]: 1000 nM
- GI50 [25]: 1500 nM
- GI50 [26]: 1200 nM
- GI50 [27]: 340 nM
- GI50 [28]: 1500 nM
- GI50 [29]: 1200 nM
- IC50 [30]: 11.4 nM
- GI50 [31]: 1500 nM
- GI50 [32]: 200 nM
- GI50 [33]: 17 µM
- GI50 [34]: 1600 nM
- GI50 [35]: 1100 nM
- GI50 [36]: 690 nM
- GI50 [37]: 1400 nM
- GI50 [38]: 1500 nM
- GI50 [39]: 2100 nM
- GI50 [40]: 1800 nM
- GI50 [41]: 720 nM
- GI50 [42]: 1200 nM
